Results reported in ChEMBL document CHEMBL5150051, “Identification and Characterization of a Novel Indoleamine 2,3-Dioxygenase 1 Protein Degrader for Glioblastoma” (J Med Chem, 2022).
pEC50: −log10 of the molar value. Activity calls are given as the source filed them. The rule behind the calls is not given here.

What was measured:
[1] = target: T1, Protein cereblon/Indoleamine 2,3-dioxygenase 1 (Homo sapiens, UniProt P14902+Q96SW2); test: Protac activity at CRBN/IDO1 in human U87 cells assessed as decrease in phosphorylated NF-kappaB p65 in nucleus at 1 to 10 uM measured after 24 hrs by Western blot analysis; assay type: cell-based; conditions: dose 1-10 µM
Target sequence in this assay (P14902 whole entry, looked up): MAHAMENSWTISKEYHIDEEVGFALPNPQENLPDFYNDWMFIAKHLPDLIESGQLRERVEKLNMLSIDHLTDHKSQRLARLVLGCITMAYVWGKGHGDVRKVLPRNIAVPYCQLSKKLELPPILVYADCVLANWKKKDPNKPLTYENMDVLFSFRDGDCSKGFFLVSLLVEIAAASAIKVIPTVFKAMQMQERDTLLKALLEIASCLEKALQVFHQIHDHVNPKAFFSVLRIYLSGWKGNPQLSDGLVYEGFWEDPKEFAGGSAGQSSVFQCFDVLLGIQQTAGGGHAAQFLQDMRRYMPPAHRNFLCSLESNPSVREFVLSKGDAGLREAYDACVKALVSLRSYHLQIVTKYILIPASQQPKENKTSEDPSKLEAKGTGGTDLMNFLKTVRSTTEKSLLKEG
Target sequence in this assay (Q96SW2 whole entry, looked up): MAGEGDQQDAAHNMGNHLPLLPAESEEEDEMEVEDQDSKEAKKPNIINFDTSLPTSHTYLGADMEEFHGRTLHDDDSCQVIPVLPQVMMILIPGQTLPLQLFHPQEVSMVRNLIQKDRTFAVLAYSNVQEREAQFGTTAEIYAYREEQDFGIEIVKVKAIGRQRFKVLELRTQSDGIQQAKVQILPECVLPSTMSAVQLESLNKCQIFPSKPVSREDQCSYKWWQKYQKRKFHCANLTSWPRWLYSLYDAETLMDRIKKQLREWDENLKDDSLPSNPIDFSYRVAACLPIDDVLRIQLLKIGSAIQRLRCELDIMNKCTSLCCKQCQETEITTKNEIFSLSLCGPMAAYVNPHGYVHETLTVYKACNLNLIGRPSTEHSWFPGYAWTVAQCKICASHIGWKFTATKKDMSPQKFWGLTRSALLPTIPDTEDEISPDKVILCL

[2] = target: T1, Protein cereblon/Indoleamine 2,3-dioxygenase 1; test: Protac activity at CRBN/IDO1-HA expressed in human U87 cells assessed as IDO1 degradation in intracellular nuclear compartment measured at 1 to 10 uM after 24 hrs by Western blotting analysis; assay type: subcellular; conditions: Nucleus, dose 1-10 µM
Target sequence in this assay (P14902 whole entry, looked up): as the sequence (P14902 whole entry, looked up) above
Target sequence in this assay (Q96SW2 whole entry, looked up): as the sequence (Q96SW2 whole entry, looked up) above

[3] = target: T2, Indoleamine 2,3-dioxygenase 1 (Homo sapiens, UniProt P14902); test: Binding affinity to IDO1 (unknown origin) assessed as binary complex stability by measuring half-life by bio-layer interferometry assay
[4] = target: T1, Protein cereblon/Indoleamine 2,3-dioxygenase 1; test: Protac activity at IDO1/CRBN in IFNgamma-stimulated human PBMC cells isolated form non-GBM patient assessed as IDO1 degradation by measuring decrease in intracellular protein level measured after 24 hrs by Western blotting analysis; assay type: cell-based; conditions: DDE = dose-dependent effect
Target sequence in this assay (P14902 whole entry, looked up): as the sequence (P14902 whole entry, looked up) above
Target sequence in this assay (Q96SW2 whole entry, looked up): as the sequence (Q96SW2 whole entry, looked up) above

[5] = Drug uptake in C57BL/6 mouse brain at 25 mg/kg, ip measured after 6 hrs by equilibrium dialysis; assay type: ADME, organism-based; conditions: in vivo
How it was run: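 C57BL/6 mice received a single 25 mg/kg ip dose. Serum and brain were sampled at 0 to 24 h and the drug was quantified by mass spectrometry (n = 3 mice/dose). Binding to mouse brain homogenate was measured by 6 h equilibrium dialysis.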

[6] = target: T1, Protein cereblon/Indoleamine 2,3-dioxygenase 1; test: Protac activity at IDO1/CRBN in IFNgamma-stimulated human PBMC cells isolated form GBM patient assessed as IDO1 degradation by measuring decrease in intracellular protein level measured after 24 hrs by Western blotting analysis; assay type: cell-based; conditions: DDE = dose-dependent effect
Target sequence in this assay (P14902 whole entry, looked up): as the sequence (P14902 whole entry, looked up) above
Target sequence in this assay (Q96SW2 whole entry, looked up): as the sequence (Q96SW2 whole entry, looked up) above

[7] = target: T2, Indoleamine 2,3-dioxygenase 1; test: Inhibition of human IDO1 expressed in Escherichia coli BL21(DE3) using D-tryptophan as substrate assessed as formation of kynurenine production; conditions: DDE = dose-dependent effect
[8] = Half life in C57BL/6 mouse plasma at 25 mg/kg, ip; assay type: ADME, organism-based
Ido1/Crbn (Mus musculus) = Ido1/Crbn (Mus musculus) (UniProt P28776+Q8C7D2); test: Protac activity at IDO1/CRBN in IFNgamma-stimulated mouse GL261 cells assessed as IDO1 degradation by measuring decrease in intracellular protein level measured after 24 hrs by Western blotting analysis; assay type: cell-based; conditions: dose 1-10 µM, DDE = dose-dependent effect
[9] = Drug uptake in C57BL/6 mouse pancreas at 50 mg/kg, ip treated 5 days/week for 3 weeks by LC/MS/MS analysis; assay type: ADME, organism-based; conditions: in vivo, 504 h
[10] = target: T1, Protein cereblon/Indoleamine 2,3-dioxygenase 1; test: Protac activity at CRBN/IDO1 in enzyme-null cDNA transfected in human U87 cells assessed as IDO1 degradation by measuring decrease in protein level measured at 0.1 to 10 uM after 24 hrs by Western blotting analysis; assay type: cell-based; conditions: dose 0.1-10 µM
Target sequence in this assay (P14902 whole entry, looked up): as the sequence (P14902 whole entry, looked up) above
Target sequence in this assay (Q96SW2 whole entry, looked up): as the sequence (Q96SW2 whole entry, looked up) above

[11] = target: T1, Protein cereblon/Indoleamine 2,3-dioxygenase 1; test: Protac activity at IDO1/CRBN in IFNgamma-stimulated human U87 cells assessed as IDO1 degradation at 10 uM measured after 24 hrs by Western blotting analysis relative to control; assay type: cell-based
How it was run: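 U87 GBM cells primed with human IFNγ 50 ng/mL for 24 h, then exposed to PROTAC at 10 μM for 24 h. Lysates run on western blot; IDO1 bands quantified by densitometry and expressed as percent of normalized IDO1 protein level.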
Target sequence in this assay (P14902 whole entry, looked up): as the sequence (P14902 whole entry, looked up) above
Target sequence in this assay (Q96SW2 whole entry, looked up): as the sequence (Q96SW2 whole entry, looked up) above

[12] = target: T1, Protein cereblon/Indoleamine 2,3-dioxygenase 1; test: Protac activity at IDO1/CRBN in IFNgamma-stimulated human CD18 cells assessed as IDO1 degradation by measuring decrease in intracellular protein level measured after 24 hrs by Western blotting analysis; assay type: cell-based; conditions: CD18 cell, DDE = dose-dependent effect
[13] = target: T1, Protein cereblon/Indoleamine 2,3-dioxygenase 1; test: Protac activity at IDO1/CRBN in IFNgamma-stimulated human GBM43 cells assessed as IDO1 degradation measured after 24 hrs by Western blotting analysis; assay type: cell-based, GBM43 cell
How it was run: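 GBM43 cells stimulated with 50 ng/mL human IFNγ for 24 h, then treated across 0.01 to 30 μM for 24 h. IDO1 was quantified by western blot densitometry as percent of IFNγ-induced untreated level. DC50 came from the dose-response curve; n = 3 independent experiments, mean ± SEM.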

Mus musculus = test: In vivo Protac activity at IDO1/CRBN in luciferase-modified GL261 cells engrafted mouse cancer model assessed as increase in survival time measured at 25 mg/kg, ip treated 14 days post tumor implantation; conditions: time 14 day
[14] = target: T1, Protein cereblon/Indoleamine 2,3-dioxygenase 1; test: Protac activity at CRBN/IDO1-FLAG expressed in human U87 cells assessed as IDO1 degradation in intracellular cytoplasmic compartment measured at 1 to 10 uM after 24 hrs by Western blotting analysis; assay type: subcellular; conditions: Cytoplasm, dose 1-10 µM
[15] = target: T1, Protein cereblon/Indoleamine 2,3-dioxygenase 1; test: Binding affinity to CRBN /IDO1 (unknown origin) assessed as ternary complex stability by measuring half-life by bio-layer interferometry assay; assay type: protein assay
How it was run: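 For the ternary complex, compound was preincubated with a 25-fold molar excess of CRBN, and binding of this binary complex to IDO1 was followed in real time.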

[16] = target: T1, Protein cereblon/Indoleamine 2,3-dioxygenase 1; test: Protac activity at CRBN/IDO1 in 50 ng/mL IFNgamma-stimulated human U87 cells assessed as IDO1 degradation by measuring decrease in protein level measured at 0.1 to 10 uM after 24 hrs by Western blotting analysis; conditions: dose 0.1-10 µM
[17] = Toxicity in C57BL/6 mouse assessed as mortality at 100 mg/kg, ip treated 5 days/week for 3 weeks; assay type: organism-based; conditions: in vivo, 504 h
[18] = target: T1, Protein cereblon/Indoleamine 2,3-dioxygenase 1; test: Protac activity at CRBN/IDO1 non-enzyme mediated NF-kappaB signal in IFNgamma-stimulated human U87 cells assessed as decrease in p65 phosphorylation at 0.1 to 10 uM measured after 24 hrs Western blotting assay; assay type: cell-based; conditions: dose 0.1-10 µM
How it was run: (§1)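 IFNγ-stimulated cells were induced for 24 h, then treated at several concentrations for 24 h. Lysates were western blotted for IDO1, phospho-p65, total p65 and GAPDH.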

[19] = target: T1, Protein cereblon/Indoleamine 2,3-dioxygenase 1; test: Protac activity at IDO1/CRBN in IFNgamma-stimulated human KNS-42 cells assessed as IDO1 degradation measured after 24 hrs by Western blotting analysis; assay type: cell-based; conditions: dose 0.1-10 µM, DDE = dose-dependent effect
[20] = Drug uptake in C57BL/6 mouse brain at 10 to 100 mg/kg, ip treated 5 days/week for 3 weeks by LC/MS/MS analysis; assay type: ADME, organism-based; conditions: in vivo, 504 h, dose 10-100 mg/kg
How it was run: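 Male C57BL/6 mice dosed ip at 10, 25, 50 or 100 mg/kg, 5 days/week for 3 weeks, alongside vehicle. After 3 weeks, serum and brain homogenate were analysed by mass spectrometry for drug level; mean ± SEM, n = 3 mice/dose.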

[21] = target: T1, Protein cereblon/Indoleamine 2,3-dioxygenase 1; test: Protac activity at CRBN/IDO1 non-enzyme mediated NF-kappaB signal in IFNgamma-stimulated human MDA-MB-231 cells assessed as decrease in p65 phosphorylation at 0.1 to 10 uM measured after 24 hrs Western blotting assay; assay type: cell-based; conditions: dose 0.1-10 µM; how it was run: as §1
[22] = target: T1, Protein cereblon/Indoleamine 2,3-dioxygenase 1; test: Protac activity at CRBN/IDO1 non-enzyme mediated NF-kappaB signal in IFNgamma-stimulated human GBM43 cells assessed as decrease in p65 phosphorylation at 0.1 to 10 uM measured after 24 hrs Western blotting assay; assay type: cell-based; conditions: GBM43 cell, dose 0.1-10 µM; how it was run: as §1

T2 sequence (P14902 whole entry, looked up): as the sequence (P14902 whole entry, looked up) above
Chain of Ido1/Crbn (Mus musculus) (P28776 whole entry, looked up): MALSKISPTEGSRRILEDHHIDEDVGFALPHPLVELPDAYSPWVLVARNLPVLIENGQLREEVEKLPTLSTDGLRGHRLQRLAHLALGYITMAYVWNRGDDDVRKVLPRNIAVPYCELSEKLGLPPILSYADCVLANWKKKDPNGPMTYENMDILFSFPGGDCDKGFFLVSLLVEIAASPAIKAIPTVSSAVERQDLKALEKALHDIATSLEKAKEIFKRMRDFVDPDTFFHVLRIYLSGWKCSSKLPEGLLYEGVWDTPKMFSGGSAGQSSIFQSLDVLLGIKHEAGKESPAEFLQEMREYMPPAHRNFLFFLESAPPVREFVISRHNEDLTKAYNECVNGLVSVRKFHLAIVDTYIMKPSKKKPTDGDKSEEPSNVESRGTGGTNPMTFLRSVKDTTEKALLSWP
Chain of Ido1/Crbn (Mus musculus) (Q8C7D2 whole entry, looked up): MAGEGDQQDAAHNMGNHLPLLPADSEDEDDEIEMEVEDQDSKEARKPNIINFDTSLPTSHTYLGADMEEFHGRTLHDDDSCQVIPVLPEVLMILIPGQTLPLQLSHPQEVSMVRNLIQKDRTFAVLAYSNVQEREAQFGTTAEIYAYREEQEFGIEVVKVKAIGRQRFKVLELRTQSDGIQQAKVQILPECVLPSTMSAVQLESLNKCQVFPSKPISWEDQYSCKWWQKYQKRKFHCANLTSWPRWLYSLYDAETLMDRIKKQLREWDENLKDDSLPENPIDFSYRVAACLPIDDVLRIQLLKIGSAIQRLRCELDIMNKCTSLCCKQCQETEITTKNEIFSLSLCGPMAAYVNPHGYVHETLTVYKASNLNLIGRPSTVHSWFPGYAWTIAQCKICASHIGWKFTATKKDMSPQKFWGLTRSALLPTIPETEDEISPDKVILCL

With `C[C@@H](C(=O)Nc1ccc(OC2CCN(C(=O)CCOCCOCCNc3cccc4c3C(=O)N(C3CCC(=O)NC3=O)C4=O)CC2)cc1)[C@H]1CC[C@@H](c2ccnc3ccc(F)cc32)CC1` (stereo not given in full) the Activity [1] was “Active”, the Activity [2] was “Active” and the T1/2 [3] was 0.267 min. For the same compound, the Activity [4] was “Dde”, the Drug uptake [5] was 99.8% and the Activity [6] was “Dde”. The Activity [7] was “Dde”, the half-life [8] was 150 min and the Activity (Ido1/Crbn (Mus musculus)) was “Dde”. The Drug uptake [9] was “Active”, the Activity [10] was “Active” and the Activity [11] was 94%. The Activity [12] was “Dde”, the pEC50 [13] was 6.26 and the Activity ([13]; GBM43 cell, dose 1-10 µM, DDE = dose-dependent effect) was “Dde”. The Time (Mus musculus) was 45 days, the Activity [14] was “Active” and the T1/2 [15] was 7.7 min. The Activity [16] was “Active”, the Activity [17] was “Toxic” and the Activity [18] was “Active”. The Activity [19] was “Dde”, the Drug uptake [20] was “Active” and the inhibition [21] was “Active”. The inhibition [22] was “Active”.
